Source: ChEMBL document CHEMBL1154155, “Novel 2,4,5-trisubstituted oxazole derivatives: synthesis and antiproliferative activity” (Eur J Med Chem, 2009)

System: A-431
Assay: Antiproliferative activity against human A431 cells after 48 hrs by MTT assay
Type: functional, cell-based
Details: A-431, 48 h
In short: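 Cells in complete medium seeded into 96-well plates, preincubated 24 h at 37 °C, 5% CO₂ before cytotoxicity assessment; absorbance read at 570 nm on plate reader.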

For `O=c1[nH]cc(F)c(=O)[nH]1` [FLUOROURACIL], the IC50 was 18 nM.
